# pIC50: −log10 of the molar value. Activity calls are given as the source filed them. The rule behind the calls is not given here.
# Tests used:
# [1] = molecular target: T1, Enoyl-[acyl-carrier-protein] reductase [NADH] (Mycobacterium tuberculosis) (UniProt P9WGR1); test: Inhibition of InhA in Mycobacterium tuberculosis H37Ra assessed as reduction in mycolic acids synthesis by measuring FAME level at 200 uM incubated for 48 hrs using [14C]acetate by TLC based metabolic labeling assay relative to control
# T1 sequence (whole entry): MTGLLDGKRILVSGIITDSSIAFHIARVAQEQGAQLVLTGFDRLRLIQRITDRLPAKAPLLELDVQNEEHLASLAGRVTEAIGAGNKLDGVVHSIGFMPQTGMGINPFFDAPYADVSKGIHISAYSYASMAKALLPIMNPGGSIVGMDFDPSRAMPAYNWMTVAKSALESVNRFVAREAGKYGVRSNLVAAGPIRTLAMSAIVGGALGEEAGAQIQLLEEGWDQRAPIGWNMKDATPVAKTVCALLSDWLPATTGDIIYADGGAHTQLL
# Summary of the method: (§1)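 H37Ra in 7H9/ADC/Tween 80 at OD600 0.290 received compound at 200 μM final (1% DMSO), with isoniazid 40 μM as control. After 24 h, 14C acetate (0.5 μCi/mL) was added for a further 24 h. FAMEs and MAMEs were prepared from whole cells, loaded normalised to OD600, separated by TLC, and detected by autoradiography.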
# [2] = molecular target: T1, Enoyl-[acyl-carrier-protein] reductase [NADH] (Mycobacterium tuberculosis); test: Inhibition of InhA in Mycobacterium tuberculosis H37Ra assessed as reduction in mycolic acids synthesis by measuring MAME level at 200 uM incubated for 48 hrs using [14C]acetate by TLC based metabolic labeling assay relative to control; summary of the method: as §1
# [3] = molecular target: T1, Enoyl-[acyl-carrier-protein] reductase [NADH] (Mycobacterium tuberculosis); test: Inhibition of InhA in Mycobacterium tuberculosis H37Ra assessed as accumulation of trehalose monomycolates at 200 uM incubated for 48 hrs using [14C]acetate by TLC based metabolic labeling assay relative to control
# Summary of the method: (§2)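 H37Ra was grown statically at 37 °C in 7H9/ADC/0.05% Tween 80 to OD600 0.290. Compound was added at 200 μM final (1% DMSO), with isoniazid 40 μM as control inhibitor. After 24 h shaking, 14C acetate (0.5 μCi/mL) was added for another 24 h. Total lipids were extracted with chloroform/methanol and washed biphasically. TLC in chloroform/methanol/water 20:4:0.5, then autoradiography.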
# [4] = molecular target: T1, Enoyl-[acyl-carrier-protein] reductase [NADH] (Mycobacterium tuberculosis); test: Inhibition of InhA in Mycobacterium tuberculosis H37Ra assessed as decrease in trehalose dimycolates level at 200 uM incubated for 48 hrs using [14C]acetate by TLC based metabolic labeling assay relative to control; summary of the method: as §2
# [5] = molecular target: T1, Enoyl-[acyl-carrier-protein] reductase [NADH] (Mycobacterium tuberculosis); test: Binding affinity to hexahistidine-SUMO tagged Mycobacterium tuberculosis InhA expressed in Escherichia coli BL21(DE3) at 1 mM in presence of 0.5 mM NAD+ by NMR spectroscopy
# Summary of the method: (§3)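 Ligand-observed NMR binding (CPMG T2 relaxation, WaterLOGSY, STD): 20 μM InhA (His6-SUMO tag removed by Ulp1, then gel-filtered) with 0.5 mM NAD+ and fragment at 1 mM. All three techniques were run on each fragment to validate thermal-shift hits.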
# [6] = molecular target: T1, Enoyl-[acyl-carrier-protein] reductase [NADH] (Mycobacterium tuberculosis); test: Binding affinity to hexahistidine-SUMO tagged Mycobacterium tuberculosis InhA expressed in Escherichia coli BL21(DE3) at 1 mM in presence of 0.5 mM NAD+ by CPMG NMR analysis; summary of the method: as §3
# [7] = molecular target: T1, Enoyl-[acyl-carrier-protein] reductase [NADH] (Mycobacterium tuberculosis); test: Binding affinity to hexahistidine-SUMO tagged Mycobacterium tuberculosis InhA expressed in Escherichia coli BL21(DE3) at 1 mM in presence of 0.5 mM NAD+ by WaterLOGSY NMR analysis; summary of the method: as §3
# [8] = molecular target: T1, Enoyl-[acyl-carrier-protein] reductase [NADH] (Mycobacterium tuberculosis); test: (§4) Inhibition of hexahistidine-SUMO tagged Mycobacterium tuberculosis InhA expressed in Escherichia coli BL21(DE3) at 2 mM preincubated for 10 mins with NADH before addition of 2-trans-octanoyl-CoA as substrate and measured after 20 mins by NADH oxidation detection based colorimetric assay relative to control
# Summary of the method: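 InhA 100 nM in PIPES pH 7.5/NaCl/EDTA was preincubated 10 min with 0.25 mM NADH and fragment (1% DMSO). Reaction started with 1.5 mM 2-trans-octanoyl-CoA. A340 decrease was followed for 20 min.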
# [9] = molecular target: T1, Enoyl-[acyl-carrier-protein] reductase [NADH] (Mycobacterium tuberculosis); test: as §4, with “at 0.1” for “at 2”
# Summary of the method: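 Percent inhibition at 100 μM: tag-cleaved InhA (100 nM) in 30 mM PIPES pH 7.5, 50 mM NaCl, 0.1 mM EDTA was preincubated 10 min at room temperature with 0.25 mM NADH and compound (1% DMSO). Reaction started with 1.5 mM 2-trans-octanoyl-CoA final. NADH oxidation was read at 340 nm for 20 min.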
# [10] = molecular target: T2, Enoyl-[acyl-carrier-protein] reductase [NADH] (Mycobacterium tuberculosis, UniProt P9WGR1); test: Inhibition of hexahistidine-SUMO tagged Mycobacterium tuberculosis InhA expressed in Escherichia coli BL21(DE3) at preincubated for 10 mins with NADH before addition of 2-trans-octanoyl-CoA as substrate and measured after 20 mins by NADH oxidation detection based colorimetric assay
# T2 sequence (P9WGR1 whole entry): T1 sequence (whole entry)
Compound,inhibition [1],inhibition [2],inhibition [3],inhibition [4],Activity [5],Activity [6],Activity [7],inhibition [8],inhibition [9] [%],pIC50 [10]
NCc1ccc(NS(=O)(=O)/C=C/c2cccc(C(F)(F)F)c2)cc1,inactive,inactive,inactive,inactive,,,,,,
Cc1c(S(=O)(=O)Nc2cccc(CN)c2)sc2ccc(Cl)cc12,inactive,inactive,inactive,inactive,,,,,,
O=C(O)c1cc2ccccc2cc1O,,,,,Active,Active,Active,inactive,,
O=C(O)c1ccccc1-n1cccn1,,,,,Active,Active,Active,inactive,,
O=C(O)/C=C/c1cccc(C(F)(F)F)c1,,,,,Active,Active,Active,,,
NCc1cccc(NS(=O)(=O)/C=C/c2cccc(C(F)(F)F)c2)c1,Active,Active,Active,Active,,,,,,
NNC(=O)c1ccncc1,100%,100%,,,,,,,,
O=C(O)c1ccccc1C(=O)c1ccc(Cl)c([N+](=O)[O-])c1,,,,,Active,Active,Active,inactive,,
O=C(O)CCc1cccc(Cl)c1,,,,,Active,Active,Active,inactive,,
NC(=O)c1cccc(NS(=O)(=O)/C=C/c2cccc(C(F)(F)F)c2)c1,,,,,,,,,0,
NCc1cccc(NS(=O)(=O)c2cc3ccccc3o2)c1,inactive,inactive,inactive,inactive,,,,,,4.66
Cc1c(S(=O)(=O)Nc2cccc(CN)c2)sc2ccc(F)cc12,inactive,inactive,inactive,inactive,,,,,,
NCc1cccc(NS(=O)(=O)c2cc3ccccc3s2)c1,inactive,inactive,inactive,inactive,,,,,,

# — ChEMBL document CHEMBL4402593, “Fragment-Based Design of Mycobacterium tuberculosis InhA Inhibitors” (J Med Chem, 2020)
